Data reported in ChEMBL document CHEMBL5038582, “Adamantyl Isothiocyanates as Mutant p53 Rescuing Agents and Their Structure-Activity Relationships” (J Med Chem, 2021).
Calls of active or inactive are those of the source. No cut-off for these calls is given here.

How the values were obtained:
[1] = system: MDA-MB-231; experiment: Antiproliferative activity against human MDA-MB-231 cells expressing p53 R280K mutant assessed as inhibition of cell growth at 10 to 50 uM incubated for 24 to 72 hrs by WST-1 assay; assay type: functional, cell-based; details: dose 10-50 µM, time 24-72 hrs
In short: (§1)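 WST-1 proliferation assay. Compound diluted in DMSO so that 10 μl of stock in 1 ml of cells (40,000 cells/ml) gives the test concentration at 1% DMSO. Cells plated at 4,000/well in duplicate and incubated at 37 °C for 24 h or 72 h. Result given as % of the 1% DMSO control.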

[2] = Octanol-water partition coefficient, logP of the compound by HPLC-MS analysis; assay type: physicochemical; details: for logP: 18 h
In short: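 Compound (10 µL of 10 mM DMSO stock) added to 0.5 mL octanol plus 0.5 mL sodium phosphate buffer pH 7.4. Stirred 18 h, centrifuged 2 h at 3600 rpm. Concentration in each phase measured by LC-MS on a C18 column.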

[3] = system: MDA-MB-231; experiment: Antiproliferative activity against human MDA-MB-231cells expressing p53 R280K mutant assessed as inhibition of cell growth at 10 to 50 uM incubated for 24 hrs by WST-1 assay; assay type: functional, cell-based; details: dose 10-50 µM; in short: as §1
[4] = system: MCF7; experiment: Antiproliferative activity against human MCF7 cells expressing WT p53 assessed as inhibition of cell growth at 10 to 50 uM incubated for 24 to 72 hrs by WST-1 assay; assay type: functional, cell-based; details: dose 10-50 µM, time 24-72 hrs; in short: as §1
[5] = system: MDA-MB-468; experiment: Antiproliferative activity against human MDA-MB-468 cells expressing p53 R273H mutant assessed as inhibition of cell growth at 10 to 50 uM incubated for 24 to 72 hrs by WST-1 assay; assay type: functional, cell-based; details: dose 10-50 µM, time 24-72 hrs; in short: as §1
[6] = system: MCF7; experiment: Upregulation of p53 expression in human MCF7 cells at 6 to 12 uM measured after 24 hrs by immunoblot analysis; assay type: functional, cell-based; details: dose 6-12 µM
In short: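 Cells treated with DMSO or compound at 6 or 12 µM for 24 h and lysed. 50 µg MCF-7 lysate resolved by SDS-PAGE and probed with p53 DO-1 antibody. Reprobed with anti-GAPDH as loading control. Run in triplicate.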

[7] = system: MDA-MB-231; experiment: Downregulation of p53 R280K mutant expression in human MDA-MB-231 cells at 6 to 12 uM measured after 24 hrs by immunoblot analysis; details: dose 6-12 µM
[8] = system: MDA-MB-468; experiment: Downregulation of p53 R273H mutant expression in human MDA-MB-468 cells at 6 to 12 uM measured after 24 hrs by immunoblot analysis; assay type: functional, cell-based; details: dose 6-12 µM
In short: (§2)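 24 h exposure to 6 or 12 μM, DMSO control. Lysis in Tris pH 8.0/NaCl/glycerol/NP-40/EDTA buffer with protease inhibitors. 20 µg (MDA-MB-231, MDA-MB-468) or 50 µg (MCF-7) of lysate run on 4-12% SDS-PAGE. Blot probed with p53 DO-1, GAPDH used for reprobe/loading. Triplicate experiments.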

[9] = system: MCF7; experiment: Induction of apoptosis in human MCF7 cells expressing wild type p53 assessed as decrease in level of uncleaved PARP1 level at 6 to 12 uM measured after 24 hrs by western blotting analysis; assay type: functional, cell-based; details: dose 6-12 µM
In short: (§3)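 Cells treated with DMSO or compound at 6 or 12 µM for 24 h, then lysed in Tris-Cl pH 8.0/NaCl/glycerol/NP-40/EDTA buffer with protease inhibitors. 100 µg lysate resolved on 4-12% SDS-PAGE and blotted to PVDF. Probed with anti-PARP or anti-caspase 3, then HRP secondary and ECL. GAPDH reprobe as control.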

[10] = system: MDA-MB-231; experiment: Induction of apoptosis in human MDA-MB-231 cells expressing p53 R280K mutant assessed as decrease in level of uncleaved caspase 3 level at 6 to 12 uM measured after 24 hrs by western blotting analysis; assay type: functional, cell-based; details: dose 6-12 µM; in short: as §3
[11] = system: MCF7; experiment: Induction of apoptosis in human MCF7 cells expressing wild type p53 assessed as increase in cleaved PARP1 level at 6 to 12 uM measured after 24 hrs by western blotting analysis; assay type: functional, cell-based; details: dose 6-12 µM; in short: as §3
[12] = system: MDA-MB-231; experiment: Induction of apoptosis in human MDA-MB-231 cells expressing p53 R280K mutant assessed as increase in level of cleaved PARP1 level at 6 to 12 uM measured after 24 hrs by western blotting analysis; assay type: functional, cell-based; details: dose 6-12 µM; in short: as §3
[13] = system: MDA-MB-468; experiment: Induction of apoptosis in human MDA-MB-468 cells expressing p53 R273H mutant assessed as increase in level of cleaved PARP1 level at 6 to 12 uM measured after 24 hrs by western blotting analysis; assay type: functional, cell-based; details: dose 6-12 µM; in short: as §3
[14] = system: MDA-MB-468; experiment: Induction of apoptosis in human MDA-MB-468 cells expressing p53 R273H mutant assessed as decrease in level of uncleaved caspase 3 level at 6 to 12 uM measured after 24 hrs by western blotting analysis; assay type: functional, cell-based; details: dose 6-12 µM; in short: as §3
[15] = system: MDA-MB-231; experiment: Antiproliferative activity against human MDA-MB-231 cells expressing p53 R280K mutant assessed as inhibition of cell growth incubated for 24 hrs by WST-1 assay; assay type: functional, cell-based; details: MDA-MB-231, 24 h
In short: (§4)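 WST-1 proliferation assay. Compound diluted in DMSO and added to cells at 1% DMSO final. 4,000 cells/well in duplicate; DMSO-only wells as control, cell-free medium wells for background.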

[16] = system: MCF7; experiment: Induction of apoptosis in human MCF-7 cells expressing wild type p53 assessed increase in number of Annexin-V stained cells at 6 to 12 uM incubated for 24 hrs by AnnexinV-FITC and PI staining based flow cytometry; assay type: functional, cell-based; details: dose 6-12 µM
In short: (§5)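 24 h treatment, DMSO control. Cells scraped, washed in PBS, then given fluorochrome-conjugated Annexin V for 15 min at RT in the dark, followed by PI (0.1 µg/ml) in binding buffer. Read by flow cytometry on LSRFortessa. Annexin V-positive cells expressed relative to the DMSO control.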

[17] = system: MDA-MB-231; experiment: Induction of apoptosis in human MDA-MB-231 cells expressing p53 R280K mutant assessed fold increase in number of Annexin-V stained cells at 6 to 12 uM incubated for 24 hrs by AnnexinV-FITC and PI staining based flow cytometry relative to control; assay type: functional; details: dose 6-12 µM; in short: as §5
[18] = system: MCF7; experiment: Downregulation of p53 expression in human MCF7 cells at 6 to 12 uM measured after 24 hrs by immunoblot analysis; assay type: functional, cell-based; details: dose 6-12 µM; in short: as §2
[19] = system: MDA-MB-468; experiment: Induction of apoptosis in human MDA-MB-468 cells expressing p53 R273H mutant assessed fold increase in number of Annexin-V stained cells at 6 to 12 uM incubated for 24 hrs by AnnexinV-FITC and PI staining based flow cytometry relative to control; assay type: functional; details: dose 6-12 µM; in short: as §5
[20] = system: MDA-MB-231; experiment: Antiproliferative activity against human MDA-MB-231 cells expressing p53 R280K mutant assessed as inhibition of cell growth at 24 to 48 uM incubated for 72 hrs by WST-1 assay; assay type: functional; details: dose 24-48 µM; in short: as §1
[21] = system: MDA-MB-231; experiment: Antiproliferative activity against human MDA-MB-231 cells expressing p53 R280K mutant assessed as inhibition of cell growth incubated for 72 hrs by WST-1 assay; assay type: functional, cell-based; details: MDA-MB-231, 72 h; in short: as §4
[22] = system: MDA-MB-231; experiment: Induction of apoptosis in human MDA-MB-231 cells expressing p53 R280K mutant assessed increase in number of Annexin-V stained cells at 6 to 12 uM incubated for 24 hrs by AnnexinV-FITC and PI staining based flow cytometry; assay type: functional, cell-based; details: dose 6-12 µM; in short: as §5
[23] = system: MDA-MB-468; experiment: Induction of apoptosis in human MDA-MB-468 cells expressing p53 R273H mutant assessed increase in number of Annexin-V stained cells at 6 to 12 uM incubated for 24 hrs by AnnexinV-FITC and PI staining based flow cytometry; assay type: functional, cell-based; details: dose 6-12 µM; in short: as §5

CC(N=C=S)C12CC3CC(CC(C3)C1)C2 (stereo not drawn)
Activity [1]: inactive

S=C=Nc1ccc(C23CC4CC(CC(C4)C2)C3)cc1
logP [2]: 6.34
Activity [3]: Dose-Dependent Effect

CCCC(CN=C=S)C1C2CC3CC(C2)CC1C3 (stereo not drawn)
logP [2]: 6.77
Activity [1]: inactive

C1C2CC3CC1CC(C2)C3
Activity [4]: inactive
Activity [1]: inactive
Activity [5]: inactive

S=C=NCCOC12CC3CC(CC(C3)C1)C2
logP at 18 h [2]: 3.73
Activity [1]: inactive

S=C=NC1C2CC3CC(C2)CC1C3 (stereo not drawn)
Activity [1]: inactive

S=C=NCCc1ccccc1
Activity [4]: Active
Activity [6]: Active
p53 R280K downregulation (active/not active) [7]: Active
inhibition [8]: Active
Activity [9]: Active
Activity [1]: Active
Activity [10]: Active
Activity [11]: Active
Activity [12]: Active
Activity [13]: Active
Activity [14]: Active

S=C=NCC12CC3CC(CC(C3)C1)C2
IC50 [15]: 24 µM
Activity [4]: Active
Activity [16]: inactive
fold change (FC) [17]: 2
p53 R280K downregulation (active/not active) [7]: Active
inhibition [8]: Active
inhibition [18]: inactive
fold change (FC) [19]: 2
Activity [3]: Dose-Dependent Effect
inhibition (INH) [20]: 50%

S=C=NCCC12CC3CC(CC(C3)C1)C2
IC50 [15]: 24 µM
Activity [4]: inactive
Activity [16]: inactive
IC50 [21]: 12 µM
fold change (FC) [17]: 2
p53 R280K downregulation (active/not active) [7]: Active
inhibition [8]: Active
inhibition [18]: inactive
fold change (FC) [19]: 2
Activity [3]: Dose-Dependent Effect

CC(C)(COC12CC3CC(CC(C3)C1)C2)N=C=S
Activity [1]: inactive

O=C1CNC(=S)N1CCC12CC3CC(CC(C3)C1)C2
Activity [4]: inactive
Activity [16]: inactive
Activity [22]: inactive
p53 R280K downregulation (active/not active) [7]: inactive
inhibition [8]: inactive
logP at 18 h [2]: 3.73
inhibition [18]: inactive
Activity [1]: inactive
Activity [5]: inactive
Activity [23]: inactive

S=C=NC12CC3CC(CC(C3)C1)C2
Activity [16]: inactive
Activity [22]: inactive
p53 R280K downregulation (active/not active) [7]: inactive
inhibition [8]: inactive
inhibition [18]: inactive
Activity [1]: inactive
Activity [23]: inactive

CC12CC3CC(C)(C1)CC(N=C=S)(C3)C2
Activity [1]: inactive

O=C(CC12CC3CC(CC(C3)C1)C2)N=C=S
logP [2]: 3.73
Activity [1]: inactive
